Results: ChEMBL document CHEMBL3091299, “Adamantyl derivative as a potent inhibitor of Plasmodium FK506 binding protein 35” (ACS Med Chem Lett, 2013)
Activity calls are given as the source filed them. The rule behind the calls is not given here.

Assays:
Plasmodium falciparum [1] = assay: Antimicrobial activity against mid-ring stage Plasmodium falciparum 3D7 infected in erythrocytes assessed as change in parasite morphology at 500 nM after 8 hrs by Giemsa-staining based microscopy relative to control; assay type: functional, organism-based
How it was run: (§1)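 Highly synchronized ring-infected erythrocytes (3D7) followed over one full 48 h intraerythrocytic cycle with inhibitor, chloroquine, artemisinin, or no treatment. Parasitaemia (%) and morphology were scored from Giemsa-stained smears every 8 h, with untreated parasites as reference.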

Plasmodium falciparum [2] = assay: Antimicrobial activity against mid-ring stage Plasmodium falciparum 3D7 infected in erythrocytes assessed as death and disintegration of parasite at 500 nM after 16 to 24 hrs by Giemsa-staining based microscopy relative to control; assay type: functional, organism-based; how it was run: as §1
Plasmodium falciparum [3] = assay: Antimicrobial activity against mid-ring stage Plasmodium falciparum 3D7 infected in erythrocytes assessed as reduction in trophozoite stage development at 500 nM after 16 to 24 hrs by Giemsa-staining based microscopy relative to control; assay type: functional, organism-based; how it was run: as §1
Plasmodium falciparum [4] = assay: Antimicrobial activity against mid-ring stage Plasmodium falciparum 3D7 infected in erythrocytes assessed as reduction in parasitemia at 500 nM after 8 hrs by Giemsa-staining based microscopy relative to control; assay type: functional, organism-based; how it was run: as §1
Plasmodium falciparum [5] = assay: Antimicrobial activity against Plasmodium falciparum 3D7 infected in erythrocytes assessed as schizont-stage maturation at 500 nM after 4 to 24 hrs by Giemsa-staining based microscopy relative to control; assay type: functional, organism-based
Plasmodium falciparum [6] = assay: Antimicrobial activity against Plasmodium falciparum 3D7 infected in erythrocytes assessed as ring-stage maturation at 500 nM after 4 to 24 hrs by Giemsa-staining based microscopy relative to control; assay type: functional, organism-based
[7] = Inhibition of Plasmodium falciparum recombinant FKBP35 using Succ-Ala-Leu-Pro-Phe-pNA as substrate after 30 mins by UV-Vis spectrophotometry in presence of alpha-chymotrypsin
Homo sapiens = species: Homo sapiens; assay: Inhibition of human recombinant calcineurin phosphatase activity using RII phosphopeptide as substrate incubated 10 to 30 mins prior to substrate addition by spectrophotometry
Plasmodium falciparum [8] = assay: Antimicrobial activity against Plasmodium falciparum 3D7 infected in erythrocytes assessed as disintegration of trophozoite-stage maturation at 500 nM after 16 hrs by Giemsa-staining based microscopy relative to control; assay type: functional, organism-based
Plasmodium falciparum [9] = assay: Antimicrobial activity against Plasmodium falciparum 3D7 infected in erythrocytes assessed as impairment of trophozoite-stage maturation at 500 nM after 8 hrs by Giemsa-staining based microscopy relative to control; assay type: functional, organism-based
[10] = Inhibition of Plasmodium vivax recombinant FKBP35 using Succ-Ala-Leu-Pro-Phe-pNA as substrate after 30 mins by UV-Vis spectrophotometry in presence of alpha-chymotrypsin

Row | SMILES | Activity (Plasmodium falciparum [1]) | Activity (Plasmodium falciparum [2]) | Activity (Plasmodium falciparum [3]) | Activity (Plasmodium falciparum [4]) | Activity (Plasmodium falciparum [5]) | Activity (Plasmodium falciparum [6]) | IC50 [7] [nM] | inhibition (Homo sapiens) | other results
1 | CCN(CC)CCCC(C)Nc1ccnc2cc(Cl)ccc12 (stereo not drawn) | inactive | Active | Active | inactive |  |  |  |  | 
2 | O=C(NNC(=O)C12CC3CC(CC(C3)C1)C2)c1cccc2ccccc12 |  |  |  |  | inactive | inactive | 49.3 |  | 
3 | C[C@@H]1CC[C@H]2[C@@H](C)C(=O)O[C@@H]3O[C@@]4(C)CC[C@@H]1[C@]32OO4 |  |  |  | Active |  |  |  |  | 
4 | C=CC[C@@H]1/C=C(\C)C[C@H](C)C[C@H](OC)[C@H]2O[C@@](O)(C(=O)C(=O)N3CCCC[C@H]3C(=O)O[C@H](/C(C)=C/[C@@H]3CC[C@@H](O)[C@H](OC)C3)[C@H](C)[C@@H](O)CC1=O)[C@H](C)C[C@@H]2OC |  |  |  |  |  |  |  | Active | 
5 | O=C(NNC(=O)C12CC3CC(CC(C3)C1)C2)c1ccncc1 | inactive | Active | Active | inactive | inactive | inactive | 83 | inactive | Activity (Plasmodium falciparum [8]): Active; Activity (Plasmodium falciparum [9]): Active; IC50 [10]: 75 nM
6 | O=C(NNC(=O)C12CC3CC(CC(C3)C1)C2)c1ccccc1 |  |  |  |  | inactive | inactive | 94.8 |  | 
